Calls of active or inactive are those of the source. The calls are words filed in the database; no cut-off is given here.
Assays:
Adenosine receptor A2a [1] = target: T1, Adenosine receptor A2a (Homo sapiens, UniProt P29274); experiment: Binding affinity at human adenosine A2A receptor
Adenosine receptor A1 = target: T2, Adenosine receptor A1 (Homo sapiens, UniProt P30542); experiment: Binding affinity at human adenosine A1 receptor
T2 sequence (P30542 whole entry): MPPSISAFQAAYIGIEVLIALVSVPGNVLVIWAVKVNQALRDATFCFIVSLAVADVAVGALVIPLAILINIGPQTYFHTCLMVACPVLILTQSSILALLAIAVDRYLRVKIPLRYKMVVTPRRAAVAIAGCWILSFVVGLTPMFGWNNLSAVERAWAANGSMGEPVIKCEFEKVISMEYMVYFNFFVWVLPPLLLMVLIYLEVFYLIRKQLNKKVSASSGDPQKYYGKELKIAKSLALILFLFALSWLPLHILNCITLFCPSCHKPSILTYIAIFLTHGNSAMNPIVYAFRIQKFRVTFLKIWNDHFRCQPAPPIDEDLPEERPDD

Adenosine receptor A2a [2] = target: T1, Adenosine receptor A2a; experiment: Agonist activity at human recombinant adenosine A2A receptor expressed in CHO cells assessed as calcium mobilization by FLIPR assay; type: functional, cell-based
Mus musculus [3] = experiment: Reversal of haloperidol-induced hypolocomotion in mouse at 30 mg/kg, ip; type: functional, organism-based; parameters: dose 30 mg/kg
Summary of the method: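 Haloperidol-induced hypolocomotion model in mice. Test compound was given intraperitoneally at 30 mg kg-1, and reversal of the reduced locomotion was assessed.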

Adenosine receptor A2b = target: T3, Adenosine receptor A2b (Homo sapiens, UniProt P29275); experiment: Binding affinity at human adenosine A2B receptor
T3 sequence (P29275 whole entry): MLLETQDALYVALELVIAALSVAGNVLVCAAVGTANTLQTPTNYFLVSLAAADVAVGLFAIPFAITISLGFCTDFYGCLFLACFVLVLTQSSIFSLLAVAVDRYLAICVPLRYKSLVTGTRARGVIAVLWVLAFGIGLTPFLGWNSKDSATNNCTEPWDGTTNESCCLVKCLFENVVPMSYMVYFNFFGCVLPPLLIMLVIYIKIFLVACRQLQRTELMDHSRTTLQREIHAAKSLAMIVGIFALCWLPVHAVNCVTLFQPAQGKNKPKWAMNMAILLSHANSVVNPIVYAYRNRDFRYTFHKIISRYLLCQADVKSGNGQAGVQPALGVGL

Adenosine receptor A3 = target: T4, Adenosine receptor A3 (Homo sapiens, UniProt P0DMS8); experiment: Binding affinity at human adenosine A3 receptor
T4 sequence (P0DMS8 whole entry): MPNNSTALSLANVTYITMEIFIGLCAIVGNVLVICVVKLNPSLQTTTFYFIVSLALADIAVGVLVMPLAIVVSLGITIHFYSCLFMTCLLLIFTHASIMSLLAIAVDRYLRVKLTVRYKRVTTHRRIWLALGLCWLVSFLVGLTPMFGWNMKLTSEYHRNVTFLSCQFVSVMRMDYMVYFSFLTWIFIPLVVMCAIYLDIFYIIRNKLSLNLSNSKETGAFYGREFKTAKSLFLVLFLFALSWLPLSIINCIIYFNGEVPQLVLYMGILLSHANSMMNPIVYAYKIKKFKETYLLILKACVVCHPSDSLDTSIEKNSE

Mus musculus [4] = experiment: Reversal of haloperidol-induced hypolocomotion in mouse at 10 mg/kg, sc; type: functional, organism-based; parameters: dose 10 mg/kg

T1 sequence (P29274 whole entry): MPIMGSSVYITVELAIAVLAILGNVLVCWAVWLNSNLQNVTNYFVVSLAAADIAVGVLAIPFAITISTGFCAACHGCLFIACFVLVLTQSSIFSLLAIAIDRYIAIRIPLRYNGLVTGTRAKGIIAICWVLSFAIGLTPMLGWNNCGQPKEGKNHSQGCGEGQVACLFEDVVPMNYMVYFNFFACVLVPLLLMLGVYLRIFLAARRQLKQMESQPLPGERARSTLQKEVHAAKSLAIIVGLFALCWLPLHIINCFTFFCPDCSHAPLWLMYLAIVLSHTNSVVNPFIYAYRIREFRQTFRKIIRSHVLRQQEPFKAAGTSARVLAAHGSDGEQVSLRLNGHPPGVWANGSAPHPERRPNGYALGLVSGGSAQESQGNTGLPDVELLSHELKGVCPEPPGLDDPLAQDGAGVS

SMILES | Ki (Adenosine receptor A2a [1]) [nM] | Ki (Adenosine receptor A1) [nM] | EC50 (Adenosine receptor A2a [2]) [nM] | Ki (Adenosine receptor A2b) [nM] | Ki (Adenosine receptor A3) [nM] | Activity (Mus musculus [3]) | Activity (Mus musculus [4])
CCc1nc(-n2nccn2)c2sccc2n1 | 779 | 4940 | > 10000 | – | – | – | –
CN(C)c1nc(-c2cn[nH]c2)c2sccc2n1 | 3080 | 5510 | > 10000 | – | – | – | –
CN(C)c1nc(-c2nccn2C)c2sccc2n1 | 14 | 1100 | > 10000 | – | – | inactive | –
CN(C)c1nc(-c2cc3ccccc3s2)c2sccc2n1 | 1330 | 1260 | > 10000 | – | – | – | –
CN(C)c1nc(-c2cccs2)c2sccc2n1 | 55 | 1960 | > 10000 | – | – | inactive | –
CN(C)c1nc(-c2ccco2)c2sccc2n1 | 60 | 2200 | > 10000 | – | – | Active | –
CN(C)c1nc(-c2ccoc2)c2sccc2n1 | 748 | 3470 | > 10000 | – | – | – | –
CN(C)c1nc(-c2ccccn2)c2sccc2n1 | 26 | 1590 | > 10000 | – | – | – | –
CCc1nc(-c2cccs2)c2sccc2n1 | 69 | 1470 | > 10000 | – | – | inactive | –
CCc1nc(-c2ccccn2)c2sccc2n1 | 13 | 917 | > 10000 | – | – | Active | –
Nc1nc(-c2ccco2)c2sccc2n1 | – | – | > 10000 | – | – | Active | –
Clc1nc(-c2cccs2)c2sccc2n1 | 391 | 2040 | > 10000 | – | – | inactive | –
Cc1ccc(-c2nc(N(C)C)nc3ccsc23)nc1 | 19 | 1260 | > 10000 | – | – | inactive | –
CN(C)c1nc(-c2cnccn2)c2sccc2n1 | 81 | 990 | > 10000 | – | – | inactive | –
OCCNc1nc(-c2ccco2)c2sccc2n1 | 203 | 868 | > 10000 | – | – | inactive | –
CCc1nc(-c2ccoc2)c2sccc2n1 | 681 | 10000 | > 10000 | – | – | – | –
Nc1nc(-c2nccs2)c2sccc2n1 | – | 675 | > 10000 | – | – | Active | –
CCNc1nc(-c2cccs2)c2sccc2n1 | 154 | 813 | > 10000 | – | – | inactive | –
CCc1nc(-c2cccc(C)n2)c2sccc2n1 | – | 1270 | – | – | – | inactive | –
Cc1cnc(-c2nc(N(C)C)nc3ccsc23)s1 | 5.7 | 908 | > 10000 | – | – | inactive | –
CCc1nc(-c2ccco2)c2sccc2n1 | 30 | 3210 | > 10000 | – | – | – | –
CN(C)c1nc(-c2ncc[nH]2)c2sccc2n1 | 299 | 5770 | > 10000 | – | – | Active | –
COc1nc(-c2cccs2)c2sccc2n1 | 444 | 1590 | > 10000 | – | – | inactive | –
CCc1nc(-c2ncc[nH]2)c2sccc2n1 | 142 | 5530 | > 10000 | – | – | Active | –

More lines, main results first:

Ki (Adenosine receptor A2a [1]) [nM] | Ki (Adenosine receptor A1) [nM] | EC50 (Adenosine receptor A2a [2]) [nM] | Ki (Adenosine receptor A2b) [nM] | Ki (Adenosine receptor A3) [nM] | SMILES | Activity (Mus musculus [3]) | Activity (Mus musculus [4])
– | 250 | – | – | – | OC[C@H]1CCCN1c1nc(-c2nccs2)c2sccc2n1 | Active | –
– | 14 | – | 2480 | 456 | OC[C@@H]1CCCN1c1nc(-c2nccs2)c2sccc2n1 | Active | –
20 | 615 | > 10000 | – | – | Clc1nc(-c2nccs2)c2sccc2n1 | – | –
– | 303 | – | – | – | Cc1csc(-c2nc(N(C)C)nc3ccsc23)n1 | Active | –
1.6 | 388 | > 10000 | 721 | 1810 | CCc1nc(-c2nccs2)c2sccc2n1 | Active | –
6.6 | 254 | > 10000 | – | – | Cc1nc(-c2nc(N(C)C)nc3ccsc23)sc1C | inactive | –
40 | 568 | > 10000 | – | – | CNc1nc(-c2ccco2)c2sccc2n1 | Active | –
58 | 375 | > 10000 | – | – | CCNc1nc(-c2ccco2)c2sccc2n1 | Active | –
172 | 401 | > 10000 | – | – | OCCNc1nc(-c2cccs2)c2sccc2n1 | Active | –
1.4 | 208 | > 10000 | 865 | 476 | CC(C)c1nc(-c2nccs2)c2sccc2n1 | Active | –
2.1 | 413 | > 10000 | – | – | CCc1nc(-c2nc(C)cs2)c2sccc2n1 | Active | –
2.3 | 366 | > 10000 | 1560 | 1760 | CN(C)c1nc(-c2nccs2)c2sccc2n1 | Active | –
18 | 57 | > 10000 | – | – | OCCNc1nc(-c2nccs2)c2sccc2n1 | Active | –
3.1 | 240 | > 10000 | – | – | CC(C)(C)c1nc(-c2nccs2)c2sccc2n1 | inactive | –
– | 259 | – | 910 | 945 | c1csc(-c2nc(C3CC3)nc3ccsc23)n1 | Active | Active
